# Source: PubChem BioAssay
# Hits are enriched below; roughly 4.4% of the tested compounds scored in any of these assays.
# Calb FLC = affects C. albicans growth with fluconazole. C. albicans CaCi-2 (fluconazole-resistant clinical isolate) + fluconazole, Alamar Blue growth, 48 h. growth inhibition, % (no concentration beside the values). 300,000 tested, 0.57% active;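 active = growth inhibition above about 58% in most replicates, limit read from the data, passing the limit was not always enough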;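 note: all wells also contain fluconazole at 8 µg/ml as a sub-toxic cotreatment; 0% = median of DMSO wells and 100% = median of geldanamycin control wells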
# HSF-1 act = increases HSF-1 driven luciferase reporter signal. NIH3T3-HGL HSF-1 luciferase reporter, MG132, 8 h; 100% = twice DMSO control signal. activation, % at 9 µM. 300,000 tested, 1.7% active;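 active = mean replicate activation of at least 50% with a set share of replicates each reaching 50%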;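 note: 0% = median of the neutral control wells and 100% = twice that signal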
# HIF act = HIF pathway transcriptional activation | U2OS HRE-luciferase reporter, luminescence; normalized: DMSO 0%, desferrioxamine 100% | activation, % at 7.5 µM (by protocol) | 300,000 tested, 0.32% active | AID 1910;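 active = mean activation of at least 10% of the iron chelator positive control signal, with at least half of replicates also reaching 10%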
# T cruzi inh = T. cruzi replication inhibition | 300,000 tested, 1.4% active | inhibition, % (no concentration beside the values) | AID 1885 | T. cruzi beta-gal in NIH3T3, luminescence, 90 h;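 active = mean inhibition across valid replicates above about 55%, limit read from the data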;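 note: signal also drops with host cell toxicity which is not excluded here; 0% = plate median of DMSO wells and 100% = zero luminescence signal; higher percent means less beta-gal luminescence so fewer parasites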
#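 Assay system: NIH/3T3 host cells with β-galactosidase reporter T. cruzi; input: 5,000 host fibroblasts per well; compound: single 50 nL compound addition per well in DMSO; timing: ≥90 h infection period, 3 h prior cell attachment; measured by: GalScreen β-gal luminescence, detergent lysis, 60 min; evaluation: percent inhibition of parasite-derived β-gal signal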
# HSF1 inh = HSF1 inhibition. 300,000 tested, 0.77% active. NIH3T3-HGL HSE-luciferase, MG132-induced, luminescence 8 h; hits give low values. AID 2098. activity change, negative = inhibition, % at 7.5 µM (by protocol);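 active = more than half of replicate wells show activity change below -50%, luminescence cut by over half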;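 note: luciferase reports HSF-1 transcriptional activity via heat shock element; 0% = median of DMSO wells and -100% = zero luminescence signal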
# Active calls of the source: *.
SMILES,Calb FLC,HSF-1 act,HIF act,T cruzi inh,HSF1 inh
O=C(O)CC(NCc1ccco1)C(=O)Nc1cccc(O)c1 (stereo unspecified),6.9,-3.0,-0.8,-14.6,0.8
O=C1CCC(C(=O)NCc2ccccc2)N1 (stereo unspecified),1.4,-22.7,0.7,-3.9,-8.2
COc1ccc(OC)c(Nc2nc(NCCO)c3ccccc3n2)c1,7.9,1.2,0.9,55.7*,-2.3
CCN(CC)Cc1c(O)ccc2c(=O)c(-c3ccc(Cl)cc3)coc12,8.8,13.0,0.4,4.9,1.1
CC1CCN(Cc2c(C(=O)N/N=C/c3ccc(OC(C)C)cc3)nnn2-c2nonc2N)CC1,13.1,28.5,-0.2,-0.2,3.5
Cc1c(NC(=S)N2CCN(c3cccc(Cl)c3)CC2)c(=O)n(-c2ccccc2)n1C,-4.9,2.0,0.2,0.2,-4.5
O=C(Nc1ccc(N2CCOCC2)cc1)c1ccc(Br)o1,7.5,30.6,0.2,-7.6,-2.3
COc1cc(/C=N/N=C2/C(=O)Nc3ccccc32)cc(OC)c1O,-10.7,-79.0,-0.2,-9.8,-72.4*
S=C(c1cn(Cc2ccccc2)c2ccccc12)N1CCOCC1,16.0,10.1,-1.1,-5.3,-1.7
O=C(Nc1ccc2c(c1)OCCO2)c1ccccc1F,-13.2,20.5,-1.5,-16.0,0.3
Cc1ccc2c(COC(=O)c3n[nH]c4ccccc34)cc(=O)oc2c1,0.2,75.7*,2.0,4.7,45.6
CCOc1cc(C(=S)N2CCOCC2)ccc1OS(=O)(=O)c1ccccc1[N+](=O)[O-],5.5,-6.7,0.1,6.8,2.8
Cc1ccc(-n2[nH]c(C)c(CCC#N)c2=O)cc1,-17.4,12.1,0.3,-13.0,2.3
Cc1ccc2nc(N3C(=O)C(O)=C(C(=O)c4ccco4)C3c3cccs3)sc2c1 (stereo unspecified),55.7,65.8*,1.7,-27.3,34.9
CCC1=NN(C(=O)c2ccccc2O)C(O)(c2ccccc2)C1 (stereo unspecified),107.4*,16.3,0.0,-15.6,15.1
Cc1cc(C)nc(NC(=S)Nc2ccccc2)n1,-0.3,51.4*,1.2,-21.0,26.4
Cn1c(C(=O)OC(C(=O)NC2CCCCC2)c2ccncc2)cc2sccc21 (stereo unspecified),-0.6,14.0,-0.2,57.6*,-1.3
c1ccc(-c2nc(NCc3cccnc3)c3oc4ccccc4c3n2)cc1,7.5,75.7*,0.0,55.9*,55.3
Cc1ccc2cccc(OCC(=O)N3CC(C)CC(C)C3)c2n1 (stereo unspecified),16.7,21.1,0.6,2.5,-1.9
